What was measured:
Conditions in all cases: stereoisomer not certain
UniProt Q8VG27 = target: T1, UniProt Q8VG27
T1 sequence (whole entry): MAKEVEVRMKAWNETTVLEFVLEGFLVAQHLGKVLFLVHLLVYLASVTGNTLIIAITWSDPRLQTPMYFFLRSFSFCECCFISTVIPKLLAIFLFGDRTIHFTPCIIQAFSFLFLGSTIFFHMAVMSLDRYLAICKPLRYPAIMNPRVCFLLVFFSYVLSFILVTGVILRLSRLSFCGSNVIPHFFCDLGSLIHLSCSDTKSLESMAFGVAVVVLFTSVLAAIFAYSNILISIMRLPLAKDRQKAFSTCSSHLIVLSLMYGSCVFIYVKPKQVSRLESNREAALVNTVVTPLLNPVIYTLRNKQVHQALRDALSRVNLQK
Summary of the method: (§1)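 Each entry records the cell line, G-protein, co-transfected protein and tags used. Methods varied with the source, often transient luciferase assays in mammalian cell lines. A receptor–molecule pair is called responsive (active) if the original authors judged its signal statistically different from baseline and non-responsive (inactive) otherwise.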

UniProt Q8VG49 = target: T2, UniProt Q8VG49
T2 sequence (whole entry): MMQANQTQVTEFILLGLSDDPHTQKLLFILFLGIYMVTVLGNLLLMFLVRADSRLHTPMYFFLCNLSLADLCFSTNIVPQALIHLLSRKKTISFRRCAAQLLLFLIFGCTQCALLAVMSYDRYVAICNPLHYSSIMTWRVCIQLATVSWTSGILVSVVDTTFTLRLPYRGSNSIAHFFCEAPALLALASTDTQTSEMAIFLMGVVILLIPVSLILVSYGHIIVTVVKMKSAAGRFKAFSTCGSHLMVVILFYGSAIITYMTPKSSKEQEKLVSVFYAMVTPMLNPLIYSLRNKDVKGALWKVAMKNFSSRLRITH
Summary of the method: as §1

UniProt Q8VG53 = target: T3, UniProt Q8VG53
T3 sequence (whole entry): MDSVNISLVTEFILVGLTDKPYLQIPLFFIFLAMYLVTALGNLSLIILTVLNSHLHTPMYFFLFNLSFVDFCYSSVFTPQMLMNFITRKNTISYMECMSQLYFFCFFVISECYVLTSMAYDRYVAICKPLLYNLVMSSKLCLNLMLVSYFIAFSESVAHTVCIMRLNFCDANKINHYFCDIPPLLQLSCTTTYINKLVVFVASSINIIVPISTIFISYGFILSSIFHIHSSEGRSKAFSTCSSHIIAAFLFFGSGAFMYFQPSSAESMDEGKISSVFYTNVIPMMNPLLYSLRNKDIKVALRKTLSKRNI
Summary of the method: as §1

UniProt Q8VG64 = target: T4, UniProt Q8VG64
T4 sequence (whole entry): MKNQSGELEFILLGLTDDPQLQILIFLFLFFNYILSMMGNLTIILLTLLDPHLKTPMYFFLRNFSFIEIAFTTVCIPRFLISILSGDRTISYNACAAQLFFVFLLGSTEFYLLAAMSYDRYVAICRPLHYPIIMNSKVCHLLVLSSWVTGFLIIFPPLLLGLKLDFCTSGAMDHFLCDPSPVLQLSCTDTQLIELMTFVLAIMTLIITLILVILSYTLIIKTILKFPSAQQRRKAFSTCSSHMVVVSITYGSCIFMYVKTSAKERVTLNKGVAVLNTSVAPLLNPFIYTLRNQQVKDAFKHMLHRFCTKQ
Summary of the method: as §1

UniProt Q8VG77 = target: T5, UniProt Q8VG77
T5 sequence (whole entry): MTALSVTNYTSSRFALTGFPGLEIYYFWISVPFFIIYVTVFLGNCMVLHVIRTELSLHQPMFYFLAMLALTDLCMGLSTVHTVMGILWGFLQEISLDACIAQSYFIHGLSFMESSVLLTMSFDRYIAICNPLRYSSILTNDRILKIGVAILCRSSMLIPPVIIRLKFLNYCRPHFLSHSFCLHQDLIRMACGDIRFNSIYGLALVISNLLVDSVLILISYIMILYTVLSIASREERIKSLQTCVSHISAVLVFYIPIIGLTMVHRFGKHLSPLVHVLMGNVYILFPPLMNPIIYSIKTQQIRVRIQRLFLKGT
Summary of the method: as §1

UniProt Q8VG96 = target: T6, UniProt Q8VG96
T6 sequence (whole entry): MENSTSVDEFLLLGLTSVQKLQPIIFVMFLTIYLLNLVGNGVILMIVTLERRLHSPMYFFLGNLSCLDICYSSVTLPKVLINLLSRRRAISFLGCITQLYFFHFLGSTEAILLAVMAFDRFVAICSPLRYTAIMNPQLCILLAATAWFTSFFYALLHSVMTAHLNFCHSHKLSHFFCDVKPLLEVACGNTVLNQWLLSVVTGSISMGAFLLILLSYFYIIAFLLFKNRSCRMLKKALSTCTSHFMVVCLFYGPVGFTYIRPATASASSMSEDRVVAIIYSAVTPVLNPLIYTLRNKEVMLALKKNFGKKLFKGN
Summary of the method: as §1

UniProt Q8VGB9 = target: T7, UniProt Q8VGB9
T7 sequence (whole entry): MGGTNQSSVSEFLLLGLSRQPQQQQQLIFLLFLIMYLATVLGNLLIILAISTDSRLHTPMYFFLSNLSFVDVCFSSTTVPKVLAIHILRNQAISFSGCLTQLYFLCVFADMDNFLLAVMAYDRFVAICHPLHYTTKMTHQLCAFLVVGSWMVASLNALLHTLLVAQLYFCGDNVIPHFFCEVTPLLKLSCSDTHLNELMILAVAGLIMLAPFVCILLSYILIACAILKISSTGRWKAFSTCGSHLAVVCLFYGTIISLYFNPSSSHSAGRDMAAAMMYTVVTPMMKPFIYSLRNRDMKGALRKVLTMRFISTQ
Summary of the method: as §1

UniProt Q8VGC6 = target: T8, UniProt Q8VGC6
T8 sequence (whole entry): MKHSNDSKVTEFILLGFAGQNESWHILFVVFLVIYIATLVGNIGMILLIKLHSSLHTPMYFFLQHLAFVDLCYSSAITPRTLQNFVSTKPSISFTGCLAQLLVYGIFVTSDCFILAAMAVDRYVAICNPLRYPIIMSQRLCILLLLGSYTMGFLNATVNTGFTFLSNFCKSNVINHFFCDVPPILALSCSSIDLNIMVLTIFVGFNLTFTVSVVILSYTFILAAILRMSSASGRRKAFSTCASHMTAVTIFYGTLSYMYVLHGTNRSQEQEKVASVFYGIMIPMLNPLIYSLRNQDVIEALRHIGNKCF
Summary of the method: as §1

UniProt Q8VGD7 = target: T9, UniProt Q8VGD7
T9 sequence (whole entry): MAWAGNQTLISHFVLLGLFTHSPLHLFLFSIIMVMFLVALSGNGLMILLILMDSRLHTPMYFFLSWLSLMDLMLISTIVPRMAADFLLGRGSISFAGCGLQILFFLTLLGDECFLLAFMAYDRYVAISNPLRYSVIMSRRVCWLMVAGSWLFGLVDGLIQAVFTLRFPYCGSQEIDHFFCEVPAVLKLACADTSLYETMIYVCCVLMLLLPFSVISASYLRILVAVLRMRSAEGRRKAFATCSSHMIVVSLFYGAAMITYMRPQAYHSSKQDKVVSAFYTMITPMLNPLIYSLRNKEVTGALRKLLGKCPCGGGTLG
Summary of the method: as §1

UniProt Q8VGH1 = target: T10, UniProt Q8VGH1
T10 sequence (whole entry): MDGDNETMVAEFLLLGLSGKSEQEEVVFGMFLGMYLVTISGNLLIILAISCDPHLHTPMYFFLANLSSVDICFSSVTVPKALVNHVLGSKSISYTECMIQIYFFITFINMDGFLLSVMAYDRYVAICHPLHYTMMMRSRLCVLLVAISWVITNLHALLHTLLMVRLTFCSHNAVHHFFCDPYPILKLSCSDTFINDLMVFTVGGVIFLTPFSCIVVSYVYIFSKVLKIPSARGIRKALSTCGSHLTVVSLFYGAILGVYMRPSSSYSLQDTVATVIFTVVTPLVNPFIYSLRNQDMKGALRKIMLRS
Summary of the method: as §1

UniProt Q8VGJ1 = target: T11, UniProt Q8VGJ1
T11 sequence (whole entry): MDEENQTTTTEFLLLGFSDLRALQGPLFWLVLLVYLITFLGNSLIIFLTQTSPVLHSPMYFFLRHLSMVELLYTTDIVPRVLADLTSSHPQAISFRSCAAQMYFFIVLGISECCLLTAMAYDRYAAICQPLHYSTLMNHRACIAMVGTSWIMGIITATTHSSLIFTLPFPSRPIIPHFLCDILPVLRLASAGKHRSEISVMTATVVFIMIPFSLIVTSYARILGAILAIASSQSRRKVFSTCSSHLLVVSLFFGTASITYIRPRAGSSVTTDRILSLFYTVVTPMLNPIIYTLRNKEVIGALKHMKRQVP
Summary of the method: as §1

UniProt Q8VGJ3 = target: T12, UniProt Q8VGJ3
T12 sequence (whole entry): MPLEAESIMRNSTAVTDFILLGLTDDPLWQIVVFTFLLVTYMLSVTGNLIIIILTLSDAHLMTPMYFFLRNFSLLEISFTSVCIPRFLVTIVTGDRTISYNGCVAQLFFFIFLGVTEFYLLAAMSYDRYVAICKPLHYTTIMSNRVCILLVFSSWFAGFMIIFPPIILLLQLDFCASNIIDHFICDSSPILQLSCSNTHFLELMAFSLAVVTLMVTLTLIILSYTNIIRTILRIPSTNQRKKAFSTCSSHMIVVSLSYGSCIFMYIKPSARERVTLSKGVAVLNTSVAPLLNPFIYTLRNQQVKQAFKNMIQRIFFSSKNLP
Summary of the method: as §1

UniProt Q8VGJ5 = target: T13, UniProt Q8VGJ5
T13 sequence (whole entry): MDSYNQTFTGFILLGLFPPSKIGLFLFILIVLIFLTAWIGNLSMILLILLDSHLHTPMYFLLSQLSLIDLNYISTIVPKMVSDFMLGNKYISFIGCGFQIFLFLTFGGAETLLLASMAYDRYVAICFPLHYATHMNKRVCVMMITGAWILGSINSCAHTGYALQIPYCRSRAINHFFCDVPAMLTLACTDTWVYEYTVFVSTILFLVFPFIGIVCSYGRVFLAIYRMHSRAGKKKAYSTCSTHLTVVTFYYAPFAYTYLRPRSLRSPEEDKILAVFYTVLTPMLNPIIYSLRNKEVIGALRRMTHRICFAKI
Summary of the method: as §1

UniProt Q8VGL0 = target: T14, UniProt Q8VGL0
T14 sequence (whole entry): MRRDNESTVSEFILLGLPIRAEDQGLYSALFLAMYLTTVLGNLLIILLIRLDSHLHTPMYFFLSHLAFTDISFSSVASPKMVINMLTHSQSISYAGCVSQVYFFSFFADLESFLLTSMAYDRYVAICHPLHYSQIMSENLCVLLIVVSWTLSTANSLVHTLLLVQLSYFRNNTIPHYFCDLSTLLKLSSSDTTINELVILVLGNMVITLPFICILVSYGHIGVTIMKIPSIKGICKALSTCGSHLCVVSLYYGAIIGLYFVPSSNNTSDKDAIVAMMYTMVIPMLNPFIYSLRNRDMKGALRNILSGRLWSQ
Summary of the method: as §1

UniProt Q8VGL7 = target: T15, UniProt Q8VGL7
T15 sequence (whole entry): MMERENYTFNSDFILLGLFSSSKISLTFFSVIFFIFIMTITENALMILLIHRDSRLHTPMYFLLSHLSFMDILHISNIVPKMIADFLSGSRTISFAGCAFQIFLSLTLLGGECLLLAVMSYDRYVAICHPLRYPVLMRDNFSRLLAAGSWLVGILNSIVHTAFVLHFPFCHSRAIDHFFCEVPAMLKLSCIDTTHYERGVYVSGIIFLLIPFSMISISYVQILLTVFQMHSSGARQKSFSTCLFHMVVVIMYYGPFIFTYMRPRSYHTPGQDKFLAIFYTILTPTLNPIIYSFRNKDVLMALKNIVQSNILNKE
Summary of the method: as §1

UniProt Q8VG28 = target: UniProt Q8VG28
Summary of the method: as §1

Measured: odorant receptor agonist call

Sequence of UniProt Q8VG28 (Q8VG28 as listed by the source): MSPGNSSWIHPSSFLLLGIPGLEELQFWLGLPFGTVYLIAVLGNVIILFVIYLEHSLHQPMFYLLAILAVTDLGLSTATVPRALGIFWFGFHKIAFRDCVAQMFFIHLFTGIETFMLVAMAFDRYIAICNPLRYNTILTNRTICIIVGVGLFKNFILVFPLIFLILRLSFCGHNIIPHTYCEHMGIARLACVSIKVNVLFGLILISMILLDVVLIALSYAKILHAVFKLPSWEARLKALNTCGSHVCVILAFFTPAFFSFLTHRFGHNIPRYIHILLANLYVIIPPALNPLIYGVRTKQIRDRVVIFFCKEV

CC(=O)OCC=C(C)C
active: UniProt Q8VGC6 | UniProt Q8VGJ5
not listed: UniProt Q8VG28
inactive: all other assays above

C=C(C)C1CCC(C)C(=O)C1 (stereo unspecified)
active: UniProt Q8VGC6 | UniProt Q8VGJ5 | UniProt Q8VGL0
not listed: UniProt Q8VG28
inactive: all other assays above

O=C([O-])CCCCCCC(=O)[O-].[H+].[H+]
inactive: UniProt Q8VG27 | UniProt Q8VG28 | UniProt Q8VG53 | UniProt Q8VG64 | UniProt Q8VGB9 | UniProt Q8VGC6 | UniProt Q8VGJ3 | UniProt Q8VGL0

c1ccccc1
not listed: UniProt Q8VG28
inactive: all other assays above

O=C(O)CCCCCBr
inactive: UniProt Q8VG27 | UniProt Q8VG28 | UniProt Q8VG53 | UniProt Q8VG64 | UniProt Q8VGB9 | UniProt Q8VGC6 | UniProt Q8VGJ3 | UniProt Q8VGL0

CCCCC(C)=O
active: UniProt Q8VGB9 | UniProt Q8VGJ5
not listed: UniProt Q8VG28
inactive: all other assays above

From the M2OR odorant receptor database
